In ChEMBL document CHEMBL1156777, “Synthesis and antiprotozoal activity of cationic 1,4-diphenyl-1H-1,2,3-triazoles” (J Med Chem, 2010):
pIC50: −log10 of the molar value.

How the values were obtained:
[1] = Selectivity index, ratio of IC50 for rat L6 cells to IC50 for Plasmodium falciparum K1; assay type: toxicity, cell-based; details: read-out: Ratio IC50
How it was run: (§1)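 Each index is L6 IC50 divided by parasite IC50. L6 values are from the 70 h resazurin assay. T. b. rhodesiense STIB900 values are from the 70 h resazurin assay. P. falciparum K1 values are from erythrocytic-stage [³H]-hypoxanthine incorporation: 48 h drug exposure, then 24 h with label. L. donovani values are from the 72 h axenic amastigote CellTiter assay.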

[2] = system: Trypanosoma brucei rhodesiense; assay: Antitrypanosomal activity against Trypanosoma brucei rhodesiense STIB900 after 70 hrs by alamar blue assay; assay type: functional, organism-based; details: STIB900, 70 h
[3] = Selectivity index, ratio of IC50 for rat L6 cells to IC50 for Trypanosoma brucei rhodesiense STIB900; assay type: toxicity, cell-based; details: read-out: Ratio IC50; how it was run: as §1
L6 = assay: Cytotoxicity against rat L6 cells after 70 hrs by alamar blue assay; assay type: cell-based; details: L6, 70 h
How it was run: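 Cells were exposed to serial dilutions for 70 h at 37 °C, 5% CO₂, then given resazurin for 2–3 h. IC50 came from sigmoidal curves; two independent runs in duplicate. Top concentration was 90 μg/mL, converted to μM by molecular weight.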

Leishmania donovani = assay: Antileishmanial activity against Leishmania donovani MHOM/SD/62/1S-CL2D; assay type: functional, organism-based
How it was run: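 Axenic amastigotes (MHOM/SD/62/1S-CL2_D) adapted from promastigotes and grown in amastigote medium at 37 °C. 6 × 10⁴ parasites per well were exposed to 2-fold serial dilutions for 72 h at 37 °C in humidified 5% CO₂. Growth was read with tetrazolium CellTiter reagent as absorbance at 490 nm. IC50 came from a four-parameter dose–response fit; duplicate determinations were averaged.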

Plasmodium falciparum = assay: Antiplasmodial activity against chloroquine-resistant Plasmodium falciparum K1 infected in human erythrocytes after 48 hrs assessed as [3H]hypoxanthine incorporation by liquid scintillation counting; assay type: functional, organism-based
[4] = Selectivity index, ratio of IC50 for rat L6 cells to IC50 for Leishmania donovani MHOM/SD/62/1S-CL2D; assay type: toxicity, cell-based; details: read-out: Ratio IC50; how it was run: as §1
[5] = system: Trypanosoma brucei rhodesiense; assay: Antitrypanosomal activity against Trypanosoma brucei rhodesiense STIB900 infected in NMRI mouse assessed as mean parasitemia relaps day at 5 mg/kg, ip; assay type: functional; details: route intraperitoneal
How it was run: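 Female NMRI mice infected ip with 2 × 10⁴ STIB900 bloodstream forms. Groups of four dosed ip daily on days 3–6 postinfection; compounds in DMSO diluted with water to 10% final DMSO. Untreated infected controls. Tail-blood parasitaemia checked on days 7 and 10, twice weekly to day 30, then weekly to day 60. Relapse day recorded for mean relapse day; cure means parasite-free survival to day 60.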

SMILES | selectivity ratio [1] | pIC50 [2] | selectivity ratio [3] | pIC50 (L6) | pIC50 (Leishmania donovani) | pIC50 (Plasmodium falciparum) | selectivity ratio [4] | Activity [5]
N=C(N)c1ccc(-c2cn(-c3ccc(C(=N)N)cc3O)nn2)cc1 | > 1270 | 6.30 | > 431 | < 3.67 | < 4.00 | 6.77 |  | 
N=C(N)c1cccc(-c2cn(-c3cc(C(=N)N)ccc3O)nn2)c1 | > 23 | 4.30 | > 4 | < 3.68 | < 4.00 | 5.05 |  | 
CC(C)NC(=N)c1ccc(-c2cn(-c3cc(C(=N)NC(C)C)ccc3O)nn2)cc1 | > 32 | 4.82 | > 11 | < 3.77 | < 4.00 | 5.28 |  | 
COc1ccc(C(=N)N)cc1-c1cn(-c2cccc(C(=N)N)c2)nn1 | > 8330 | 5.78 | > 121 | < 3.70 | < 4.00 | 7.62 |  | 
c1cc(C2=NCCN2)cc(-n2cc(-c3ccc(C4=NCCN4)cc3)nn2)c1 | 1400 | 6.34 | 289 | 3.88 | < 4.00 | 7.02 |  | 
Oc1ccc(C2=NCCN2)cc1-n1cc(-c2cccc(C3=NCCN3)c2)nn1 | > 535 | 3.99 | > 2 | < 3.76 | < 4.00 | 6.49 |  | 
c1cc(C2=NCCN2)cc(-c2cn(-c3cccc(C4=NCCN4)c3)nn2)c1 | > 540 | 4.85 | > 14 | < 3.71 | < 4.00 | 6.44 |  | 
COc1cc(C(=N)NC(C)C)ccc1-n1cc(-c2cccc(C(=N)NC(C)C)c2)nn1 | > 2890 | 5.71 | > 81 | < 3.80 | < 4.00 | 7.26 |  | 
COc1ccc(C(=N)NC(C)C)cc1-n1cc(-c2cccc(C(=N)NC(C)C)c2)nn1 | 1050 | 5.00 | 13 | 3.88 | < 4.00 | 6.90 |  | 
COc1cc(C2=NCCN2)ccc1-n1cc(-c2cccc(C3=NCCN3)c2)nn1 | > 2980 | 5.73 | > 93 | < 3.76 | < 4.00 | 7.24 |  | 
Oc1cc(C2=NCCN2)ccc1-n1cc(-c2cccc(C3=NCCN3)c2)nn1 | > 1180 | 4.95 | > 17 | < 3.73 | < 4.00 | 6.80 |  | 
Oc1ccc(C2=NCCN2)cc1-n1cc(-c2ccc(C3=NCCN3)cc2)nn1 | > 198 | 4.71 | > 9 | < 3.76 | < 4.00 | 6.05 |  | 
Oc1ccc(C2=NCCN2)cc1-c1cn(-c2cccc(C3=NCCN3)c2)nn1 | > 3520 | 4.93 | > 16 | < 3.74 | < 4.00 | 7.28 |  | 
CC(C)NC(=N)c1ccc(-c2cn(-c3ccc(C(=N)NC(C)C)cc3O)nn2)cc1 | > 223 | 5.86 | > 129 | < 3.75 | < 4.00 | 6.10 |  | 
COc1ccc(C(=N)NC(C)C)cc1-n1cc(-c2ccc(C(=N)NC(C)C)cc2)nn1 | > 887 | 6.35 | > 387 | < 3.76 | < 4.00 | 6.71 |  | 
COc1ccc(C(=N)NC(C)C)cc1-c1cn(-c2ccc(C(=N)NC(C)C)cc2)nn1 | > 6810 | 7.11 | > 2300 | < 3.75 | < 4.00 | 7.59 |  | 
COc1cc(C2=NCCN2)ccc1-n1cc(-c2ccc(C3=NCCN3)cc2)nn1 | > 10400 | 6.17 | > 261 | < 3.75 | < 4.00 | 7.77 |  | 
CC(C)NC(=N)c1cccc(-c2cn(-c3ccc(C(=N)NC(C)C)cc3O)nn2)c1 | > 157 | 4.73 | > 10 | < 3.73 | < 4.00 | 5.92 |  | 

SMILES | selectivity ratio [1] | pIC50 [2] | selectivity ratio [3] | pIC50 (L6) | pIC50 (Leishmania donovani) | pIC50 (Plasmodium falciparum) | selectivity ratio [4] | Activity [5]
Oc1cc(C2=NCCN2)ccc1-n1cc(-c2ccc(C3=NCCN3)cc2)nn1 | > 4830 | 6.00 | > 198 | < 3.70 | < 4.00 | 7.39 |  | 
COc1cc(C2=NCCN2)ccc1-c1cn(-c2ccc(C3=NCCN3)cc2)nn1 | 12900 | 6.94 | 1220 | 3.85 | < 4.00 | 7.96 |  | 
COc1cc(C(=N)NC(C)C)ccc1-c1cn(-c2ccc(C(=N)NC(C)C)cc2)nn1 | > 12800 | 6.70 | > 826 | < 3.78 | < 4.00 | 7.89 |  | 
COc1ccc(C(=N)NC(C)C)cc1-c1cn(-c2cccc(C(=N)NC(C)C)c2)nn1 | > 1660 | 5.90 | > 141 | < 3.75 | < 4.00 | 6.97 |  | 
CC(C)NC(=N)c1cccc(-n2cc(-c3cc(C(=N)NC(C)C)ccc3O)nn2)c1 | > 742 | 4.96 | > 16 | < 3.77 | < 4.00 | 6.64 |  | 
CC(C)NC(=N)c1ccc(-c2cn(-c3cccc(C(=N)NC(C)C)c3)nn2)cc1 | 4490 | 6.34 | 418 | 3.71 | 4.24 | 7.37 | 3 | 
CC(C)NC(=N)c1cccc(-c2cn(-c3cccc(C(=N)NC(C)C)c3)nn2)c1 | > 1560 | 4.83 | > 12 | < 3.74 | < 4.00 | 6.93 |  | 
N=C(N)c1ccc(-c2cn(-c3cc(C(=N)N)ccc3O)nn2)cc1 | > 165 | 5.18 | > 31 | < 3.69 | < 4.00 | 5.91 |  | 
CC(C)NC(=N)c1ccc(-n2cc(-c3cccc(C(=N)NC(C)C)c3)nn2)cc1 | > 5000 | 6.27 | > 353 | < 3.72 | < 4.00 | 7.42 |  | 
CC(C)NC(=N)c1cccc(-c2cn(-c3cc(C(=N)NC(C)C)ccc3O)nn2)c1 | > 226 | 4.86 | > 12 | < 3.78 | < 4.00 | 6.13 |  | 
CC(C)NC(=N)c1cccc(-n2cc(-c3ccc(C(=N)NC(C)C)cc3O)nn2)c1.Cl.Cl | > 3570 | 7.11 | > 2270 | < 3.76 | < 4.00 | 7.31 |  | 18 days
COc1cc(C(=N)NC(C)C)ccc1-c1cn(-c2cccc(C(=N)NC(C)C)c2)nn1 | > 5000 | 6.15 | > 242 | < 3.77 | 4.49 | 7.47 | > 5 | 
c1cc(C2=NCCN2)cc(-c2cn(-c3ccc(C4=NCCN4)cc3)nn2)c1 | 1510 | 6.70 | 635 | 3.90 | < 4.00 | 7.08 |  | 
COc1cc(C(=N)NC(C)C)ccc1-n1cc(-c2ccc(C(=N)NC(C)C)cc2)nn1 | > 8630 | 6.48 | > 500 | < 3.79 | < 4.00 | 7.72 |  | 
COc1ccc(C2=NCCN2)cc1-n1cc(-c2cccc(C3=NCCN3)c2)nn1 | > 5730 | 5.11 | > 22 | < 3.76 | < 4.00 | 7.52 |  | 
COc1cc(C2=NCCN2)ccc1-c1cn(-c2cccc(C3=NCCN3)c2)nn1 | > 2690 | 5.40 | > 43 | < 3.76 | < 4.00 | 7.19 |  | 
COc1ccc(C2=NCCN2)cc1-n1cc(-c2ccc(C3=NCCN3)cc2)nn1 | > 7730 | 6.79 | > 1050 | < 3.77 | < 4.00 | 7.66 |  | 
Oc1cc(C2=NCCN2)ccc1-c1cn(-c2cccc(C3=NCCN3)c2)nn1 | > 11400 | 6.22 | > 302 | < 3.74 | < 4.00 | 7.80 |  | 
